Laboratory results from ChEMBL document CHEMBL3102817, “Mycoleptones A-C and polyketides from the endophyte Mycoleptodiscus indicus” (J Nat Prod, 2014).

Assays:
Leishmania donovani = assay: Antileishmanial activity against Leishmania donovani by AlamarBlue assay; format: functional, organism-based
Summary of the method: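 Microplate Alamar Blue (MABA) growth-inhibition assay on *L. donovani*, with amphotericin B and pentamidine as reference drugs.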

[1] = Cytotoxicity against human HCT8 cells by colorimetric method; format: functional, cell-based; details: HCT-8
HL-60 = assay: Cytotoxicity against human HL60 cells by colorimetric method; format: functional, cell-based
PC-3 = assay: Cytotoxicity against human PC3 cells by colorimetric method; format: functional, cell-based
SF-295 = assay: Cytotoxicity against human SF295 cells by colorimetric method; format: functional, cell-based
Leishmania major = assay: Antileishmanial activity against Leishmania major by AlamarBlue assay; format: functional; details: read-out: LD50 (the source's name)
MDA-MB-435 = assay: Cytotoxicity against human MDA-MB-435 cells by colorimetric method; format: functional, cell-based
[2] = Cytotoxicity against human lymphocytes by colorimetric method; format: cell-based; details: Lymphocyte

Row | SMILES | IC50 (Leishmania donovani) | IC50 [1] | IC50 (HL-60) | IC50 (PC-3) | IC50 (SF-295) | LC50 (Leishmania major) | IC50 (MDA-MB-435) | IC50 [2]
1 | COc1cc2oc(C)cc(=O)c2c(O)c1OC [STELLATIN] | > 169 µM | > 105 µM | > 105 µM | 20.5 µM | > 105 µM | 34.5 µM | > 105 µM | > 105 µM
2 | C[C@@H]1[C@H](O)[C@@H](C)/C=C/C=C/C=C/C=C/C=C/C=C/C=C/[C@H](O[C@@H]2O[C@H](C)[C@@H](O)[C@H](N)[C@@H]2O)C[C@@H]2O[C@](O)(C[C@@H](O)C[C@@H](O)[C@H](O)CC[C@@H](O)C[C@@H](O)CC(=O)O[C@H]1C)C[C@H](O)[C@H]2C(=O)O [AMPHOTERICIN B] | 0.14 µM |  |  |  |  |  |  | 
3 | COc1cccc2c1C(=O)c1c(O)c3c(c(O)c1C2=O)C[C@@](O)(C(=O)CO)C[C@@H]3O[C@H]1C[C@H](N)[C@H](O)[C@H](C)O1 [DOXORUBICIN] |  |  |  | 0.41 µM | 0.7 µM |  | 1.51 µM | 0.7 µM
4 | CC(=O)O[C@H]1C2=COC(C)=CC2=C(CC2=C3C=C(C)OC=C3[C@H](OC(C)=O)[C@@](C)(OC(C)=O)C2=O)C(=O)[C@]1(C)OC(C)=O |  | > 42 µM | > 42 µM | 33.3 µM | > 42 µM |  | > 42 µM | > 42 µM
5 | CC1=CC2=C(Cc3c(O)c(C)c4c(c3O)C(=O)OC(C)C4)C(=O)[C@](C)(O)[C@@H](O)C2=CO1 (stereo partly drawn) |  | > 58 µM | > 58 µM | 7.1 µM | > 58 µM | 21.7 µM | > 58 µM | > 58 µM
6 | COc1cc2oc(C)cc(=O)c2c(O)c1C | > 181 µM | > 113 µM | > 113 µM | > 113 µM | > 113 µM | 39.9 µM | > 113 µM | > 113 µM
7 | COc1cc2oc(CO)cc(=O)c2c(O)c1C |  | > 105 µM | > 105 µM | > 105 µM | > 105 µM |  | > 105 µM | > 105 µM
8 | CN[C@@H]1[C@@H](O)[C@@H](O[C@@H]2[C@@H](O)[C@H](O[C@H]3O[C@H]([C@@H](C)O)[C@@H](O)[C@H](O)[C@H]3N)[C@@H](N)C[C@H]2N)OC[C@]1(C)O [GENETICIN] |  |  |  |  |  | 3.43 µM |  | 
9 | CC1=CC2=C(CC3=C4C=C(C)OC=C4[C@H](O)[C@@](C)(O)C3=O)C(=O)[C@](C)(O)[C@@H](O)C2=CO1 | > 93.4 µM | > 58 µM | > 58 µM | 10 µM | > 58 µM | 28.5 µM | > 58 µM | > 58 µM
10 | CC1=CC2=C(C=O)C(=O)[C@](C)(O)[C@@H](O)C2=CO1 | 80.5 µM | 12.9 µM | 38.8 µM |  | 28 µM | 20.5 µM | 34.3 µM | > 113 µM
11 | CC(=O)O[C@H]1C2=COC(C)=CC2=C(C=O)C(=O)[C@]1(C)OC(C)=O | 59.3 µM | 13.9 µM | 22.1 µM |  | 26.3 µM | 19.8 µM | 26.9 µM | > 78 µM
